The list is not random: actives were taken first. Their share in the collection is about 3.8%.
hERG protect: compounds protecting human hERG from proarrhythmic drug block; Q12809; CHO-hERG, FluxOR thallium flux, dofetilide IC70 present; activation (rescue from dofetilide block), less the hit threshold, % at 10 µM; 310,000 tested, 0.51% active; AID 1511;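 active means activation above the mean of controls blocked by dofetilide plus 5 SD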;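 further: thallium influx through hERG after potassium depolarization seen as dye fluorescence rise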
KCNQ1 pot: potentiates or activates the human KCNQ1 potassium channel. P51787. CHO-K1 KCNQ1, thallium flux FluxOR fluorescence; stronger effect = higher value. B-score at 10 µM. 310,000 tested, 0.35% active. AID 2648;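 active means fluorescence ratio B-score, a plate-corrected score, at least three library SD, with initial intensity B-score within 5 SD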
Target sequence (P51787 whole entry, looked up): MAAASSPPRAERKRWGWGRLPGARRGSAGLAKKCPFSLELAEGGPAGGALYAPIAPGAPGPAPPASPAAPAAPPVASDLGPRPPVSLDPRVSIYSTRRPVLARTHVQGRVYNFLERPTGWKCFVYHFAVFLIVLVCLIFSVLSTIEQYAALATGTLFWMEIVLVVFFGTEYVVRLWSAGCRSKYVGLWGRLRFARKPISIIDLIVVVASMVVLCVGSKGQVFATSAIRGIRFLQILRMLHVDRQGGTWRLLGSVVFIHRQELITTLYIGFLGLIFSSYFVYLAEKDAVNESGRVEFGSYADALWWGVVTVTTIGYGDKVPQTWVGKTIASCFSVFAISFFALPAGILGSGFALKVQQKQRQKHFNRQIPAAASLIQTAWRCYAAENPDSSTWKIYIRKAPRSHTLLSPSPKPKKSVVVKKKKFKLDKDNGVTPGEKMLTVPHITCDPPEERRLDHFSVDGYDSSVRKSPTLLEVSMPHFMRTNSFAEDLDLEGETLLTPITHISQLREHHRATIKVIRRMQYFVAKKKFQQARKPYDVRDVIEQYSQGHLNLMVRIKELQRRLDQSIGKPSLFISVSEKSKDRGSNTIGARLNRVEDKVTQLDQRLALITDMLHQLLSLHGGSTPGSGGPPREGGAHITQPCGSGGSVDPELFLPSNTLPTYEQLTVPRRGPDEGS
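Assay system: CHO-K1 cells stably expressing KCNQ1; Medium: assay buffer with matched DMSO; Also added: K+/Tl+ depolarizing stimulus; Dosing: single dose; Timing: dye 90 min, compound 20 min, room temperature; Measured by: kinetic FluxOR thallium fluorescence, 10-s 1-Hz baseline, 110-s post-stimulus read; Read-out: peak-minus-minimum fluorescence over initial fluorescence, negative-control normalized, B-scored.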
KCNK9 block: inhibitors of human KCNK9 two-pore domain potassium channel. Q9NPC2. HEK293 KCNK9, FluxOR thallium flux fluorescence; stronger effect = lower value. B-score at 10 µM. 310,000 tested, 1.2% active. AID 488922;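 active means ratio B-score over 3 SD below the library mean, with starting fluorescence within 5 SD of its mean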;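 further: negative B-score means less thallium flux so channel inhibition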
Kir21 block: Kir2.1 (mouse) channel inhibition. P35561. HEK293-Kir2.1, FluxOR thallium flux fluorescence; stronger effect = lower value. B-score at 10 µM. 310,000 tested, 0.85% active. AID 1672;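 active means fluorescence ratio B-score at or below minus 3 SD of library scores, with starting-brightness B-score within 2 SD, cut at about -4.2 in these data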;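 further: channel flux triggered by added potassium and thallium sulfate stimulus; B-score of peak minus minimum fluorescence over baseline after thallium stimulus; more negative B-score means stronger Kir2.1 block with less thallium influx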
KCNQ1 block: human KCNQ1 channel inhibition. P51787. B-score at 10 µM. CHO-K1 KCNQ1, FluxOR thallium flux fluorescence; stronger effect = higher value. 310,000 tested, 1.3% active. AID 2642;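 active means compounds whose thallium flux B-score, printed positive for inhibition, exceeds three library SD while starting fluorescence stays within three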;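 further: channel opened by potassium depolarization with thallium stimulus after 20 min compound exposure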
KCNK3 inh: human KCNK3 channel inhibition, primary screen. O14649. CHO-KCNK3 thallium flux, FluxOR fluorescence; stronger effect = lower value. B-score at 10 µM. 340,000 tested, 0.84% active;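 active means B-score under library mean minus 4 SD, starting fluorescence ratio at most library mean plus 5 SD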;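 further: more negative B-score means stronger inhibition of thallium flux through KCNK3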
A number is an active result; . = inactive; / = no result shown.

SMILES	hERG protect	KCNQ1 pot	KCNK9 block	Kir21 block	KCNQ1 block	KCNK3 inh
Cc1c(Cc2ccccc2)c(=O)oc2cc(OCC(=O)NC(Cc3ccc(Cl)cc3)C(=O)O)ccc12 (stereo not drawn)	.	.	-7.31	.	.	.
CCN(CC)c1ncnc2scc(C3COc4ccccc4O3)c12 (stereo not drawn)	.	.	-7.6	.	.	.
COc1ccc(CCNC(=O)CSc2nc3[nH]ncc3c(=O)n2-c2ccc(Cl)cc2Cl)cc1OC	.	.	.	.	.	.
OC(CNCC(c1ccc(Cl)cc1Cl)c1c[nH]c2ccccc12)c1ccccc1 (stereo not drawn)	40	.	.	.	.	.
CCC1C(c2ccccc2)N(C)C(c2ccccc2)CC1(O)c1ccccc1 (stereo not drawn)	.	.	.	.	12	.
CCN(CC)c1ccc(NC(=O)CSc2nc3ccccc3c(=O)[nH]2)cc1	.	.	.	.	.	.
C/C(CC(=O)C(F)(F)F)=N\NC(=O)/C(C#N)=C/N(C)C	.	.	.	.	.	.
C=C1C[C@H]2[C@@H]3CCc4cc(OC)ccc4[C@H]3CC[C@]12C	.	.	.	.	.	.
CC(C)CN(CC(C)C)C(=O)Cc1coc2ccc3ccccc3c12	.	.	.	-5.8	.	.
Cc1ccc(-c2nc3ncccc3o2)cc1NC(=O)c1ccc2c(c1)OCO2	/	/	/	/	/	.
O=C(O)c1ccccc1NC1CCCCC1NS(=O)(=O)c1ccccc1 (stereo not drawn)	.	.	.	.	.	.
O=C1c2ccccc2C(Nc2ccc3c(c2)OCO3)N1Cc1ccco1 (stereo not drawn)	.	.	.	.	.	.
S=C(Nc1cccc(Cl)c1)Nc1ccccc1Oc1ccccc1	.	.	.	.	8	.
N#Cc1c2c(c(NCCN3CCOCC3)n3c1nc1ccccc13)CCCC2	.	.	.	.	.	-8.9
CSc1nnc(-c2sccc2-n2cccc2)o1	.	.	.	.	.	.
COCCCn1c(=O)c2ccccc2n(CC(=O)NCCC2=CCCCC2)c1=O	.	.	.	.	.	.
N#C/C(=C\c1cccc(Oc2ccccc2)c1)C(=O)N1CCOCC1	.	.	.	-13	.	.
CCC(CC)c1nc(C#N)c(NC(C)c2ccccc2)o1 (stereo not drawn)	.	.	.	-6.1	.	.
Cn1nc(-c2ccccc2)c(CSc2ccccc2Cl)c1Cl	.	.	-7.6	.	.	.
CCCCN(CCCC)S(=O)(=O)c1ccc(SCC(=O)OCC)c([N+](=O)[O-])c1	.	.	.	.	.	.
Cc1cc(C)c(S(=O)(=O)NCc2ccc3c(c2)OCO3)cc1C	.	.	.	-4.3	.	.
Cc1cc(NC(=O)CSc2nc3ccccc3n2CCC#N)no1	4.9	.	.	.	.	.
O=[N+]([O-])c1cc(Cl)cc(/C=N/NC(=S)Nc2ccc(S(=O)(=O)N3CCOCC3)cc2)c1O	.	.	.	.	8	.
OC(c1ccc(F)cc1)(C1CCCCC1)C(CN1CCOCC1)c1ccccc1 (stereo not drawn)	.	.	.	.	8	.
CCCc1cc(=O)[nH]c(SCC(=O)c2cc(C)n(C3CC3)c2C)n1	.	.	.	-4.5	.	.
SMILES	hERG protect	KCNQ1 pot	KCNK9 block	Kir21 block	KCNQ1 block	KCNK3 inh
CCOc1nc(C)cc(C)c1S(=O)(=O)c1cccc(C)c1	.	.	.	.	.	/
Cc1ccc(CN2CCN(C(=O)c3cccc4ccccc34)CC2)cc1	.	.	.	.	.	.
O=C(NN1C(=O)NC2(CCCCC2)C1=O)c1ccc(-c2ccc(Cl)cc2)o1	/	/	/	/	/	.
CCc1noc(C)c1C(=O)N(CCOC)c1c(N)n(CC(C)C)c(=O)[nH]c1=O	.	.	.	.	.	.
O=C(Nc1ccc(C2CC2(Cl)Cl)cc1)c1ccccc1Br (stereo not drawn)	.	.	.	.	.	.
CCCCCC(=O)Nc1nc(C)c(-c2csc(Nc3cc(Cl)ccc3OC)n2)s1	.	.	.	.	.	.
COc1ccccc1C(=O)O/N=C(\N)c1ccccc1Cl	.	.	.	.	.	.
COc1cccc2c1OC1(C)CC2N(C(=O)c2ccco2)C(=S)N1c1ccc(F)cc1 (stereo not drawn)	.	.	.	.	.	.
